The results in this text go back to ChEMBL document CHEMBL1142665, “Synthesis and cytotoxic evaluation of novel spirohydantoin derivatives of the dihydrothieno[2,3-b]naphtho-4,9-dione system” (J Med Chem, 2005).

As usually defined, the IC50 is the concentration that gives 50% inhibition. A higher IC50 goes with a need for much substance.

Experiment [1] concerns SW-620. As to the kind of experiment: Inhibitory concentration against SW 620 human colon carcinoma cell line. Type of experiment: functional, cell-based. The procedure, abridged: (§1)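 Monolayer cultures in RPMI-1640 with 10% FBS; sensitive lines from ATCC, drug-resistant sublines from Istituto Tumori of Milan. Cells seeded at about 10% confluency and allowed 24 h to attach and recover. Exposed to varying drug concentrations for 24 h at 37 °C under 5% CO2, washed, then grown 48 h drug-free. Vehicle-matched controls. SRB read-out as %T/C. IC50 taken from dose/effect curve. Triplicate wells, mean of ≥3 independent experiments.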

Experiment [2] deals with MCF7. As to the kind of experiment: Inhibitory concentration against MCF-7 human breast carcinoma cell line. Type of experiment: functional, cell-based. The procedure, abridged:
as §1

Experiment [3] has as its system A2780cisR. As to the kind of experiment: Inhibitory concentration against A2780 ovarian carcinoma resistant to cisplatin. Type of experiment: functional, cell-based. Particulars: Homo sapiens. In short, it runs like this: as §1
Experiment [4] is described as follows: Inhibitory concentration against MeVo melanoma cell line. Type of experiment: functional, Homo sapiens. In short, it runs like this: as §1
For experiment [5], the system named is KB. Kind of experiment: Inhibitory concentration against KB epidermal carcinoma cell line. The format is functional, cell-based. Conditions: Homo sapiens. The procedure, abridged: as §1
The subject of experiment [6] is A2780. As to the kind of experiment: Inhibitory concentration against A2780 ovarian carcinoma cell line. Type of experiment: functional, cell-based. Particulars: Homo sapiens. The procedure, abridged:
as §1

Experiment [7] relates to NCI-H460. Kind of experiment: Inhibitory concentration against NCI-H460 lung carcinoma cell line. The format is functional, cell-based. Particulars: Homo sapiens. The procedure, abridged:
as §1

In experiment [8] the test system is LoVo. Kind of experiment: Inhibitory concentration against LoVo colon carcinoma cell line. Conditions: Homo sapiens. The format is functional, cell-based. The procedure, abridged: as §1
Experiment [9] relates to HEp-2. As to the kind of experiment: Inhibitory concentration against Hep-2 epidermal carcinoma cell line. Type of experiment: functional, cell-based. Particulars: Homo sapiens. In short, it runs like this:
as §1

Experiment [10] relates to A549. Kind of experiment: Inhibitory concentration against A549 lung carcinoma cell line. The format is functional, cell-based. Particulars: Homo sapiens. The procedure, abridged: as §1
The test system of experiment [11] is A2780. Kind of experiment: Inhibitory concentration against A2780 ovarian carcinoma resistant to doxorubicin. The format is functional, cell-based. Conditions: Homo sapiens. In short, it runs like this: as §1
Experiment [12] deals with MCF7. Kind of experiment: Inhibitory concentration against MCF-7 human breast carcinoma resistant to doxorubicin. The format is functional, cell-based. The procedure, abridged: as §1

Turning to `NCCN1C(=O)NC2(CSC3=C2C(=O)c2ccccc2C3=O)C1=O` (stereo in doubt; (-)-11), the IC50 in [1] (sw-620) came to 47 nM; in experiment [2] (mcf7), 31 nM.
With `CC(C)(C)N1C(=O)NC2(CSC3=C2C(=O)c2ccccc2C3=O)C1=O` (configuration not stated), the IC50 in experiment [1] (Homo sapiens, SW-620) amounted to 900 nM; in experiment [2] (Homo sapiens, MCF7), 331 nM.
As for `NCCN1C(=O)NC2(CSC3=C2C(=O)c2ccccc2C3=O)C1=O` (single isomer, unassigned; (+)), the IC50 in experiment [1] (sw-620) came to 34 nM; in experiment [2] (mcf7) it was 20 nM.
For `CN(C)CCN1C(=O)NC2(CSC3=C2C(=O)c2ccccc2C3=O)C1=O` (configuration not stated), the IC50 in experiment [1] (Homo sapiens, SW-620) was found to be 57 nM; in experiment [2] (Homo sapiens, MCF7) it was 32 nM.
For `NCCCCN1C(=O)NC2(CSC3=C2C(=O)c2ccccc2C3=O)C1=O` (configuration not stated), the IC50 in experiment [1] (Homo sapiens, SW-620) is 68 nM; in experiment [2] (Homo sapiens, MCF7), 35 nM.
Taken in the same sequence, the figures for `CCCN1C(=O)NC2(CSC3=C2C(=O)c2ccccc2C3=O)C1=O` (configuration not stated) were 379 nM and 104 nM.
Consider `CCN(CC)CCCN1C(=O)NC2(CSC3=C2C(=O)c2ccccc2C3=O)C1=O` (configuration not stated), for which the IC50 was 54 nM in [1] (Homo sapiens, SW-620) and 26 nM in [2] (Homo sapiens, MCF7).
In the same order, the values of `NCCN1C(=O)NC2(CSC3=C2C(=O)c2ccccc2C3=O)C1=O` (stereo in doubt; 11) are 35 nM and 22 nM.
Taken in the same sequence, the figures for `CCN1C(=O)NC2(CSC3=C2C(=O)c2ccccc2C3=O)C1=O` (configuration not stated) were 203 nM and 116 nM.
In the same order, the values of `CCC(C)N1C(=O)NC2(CSC3=C2C(=O)c2ccccc2C3=O)C1=O` (configuration not stated) are 562 nM and 178 nM.
Take `CCCCN1C(=O)NC2(CSC3=C2C(=O)c2ccccc2C3=O)C1=O` (configuration not stated): the IC50 was determined as 740 nM in [1] (Homo sapiens, SW-620) and 178 nM in experiment [2] (Homo sapiens, MCF7).
In the same order, the values of `O=C1C2=C(C(=O)c3ccccc31)C1(CS2)NC(=O)N(CCO)C1=O` (configuration not stated) are 198 nM and 69 nM.
Turning to `CN(C)CCCN1C(=O)NC2(CSC3=C2C(=O)c2ccccc2C3=O)C1=O` (stereo in doubt; (-)-15), the IC50 in [1] (sw-620) came out at 65 nM; in experiment [2] (mcf7), 27 nM.
For the compound `CN1C(=O)NC2(CSC3=C2C(=O)c2ccccc2C3=O)C1=O` (configuration not stated), the IC50 worked out at 108 nM in [1] (Homo sapiens, SW-620) and 23 nM in experiment [2] (Homo sapiens, MCF7).
Taken in the same sequence, the figures for `CCN(CC)CCN1C(=O)NC2(CSC3=C2C(=O)c2ccccc2C3=O)C1=O` (configuration not stated) were 50 nM and 21 nM.
As to `CN(C)CCCN1C(=O)NC2(CSC3=C2C(=O)c2ccccc2C3=O)C1=O` (single isomer, unassigned; (+)), half-maximal inhibition in [1] (sw-620) (IC50) was put at 60 nM.
`COc1cccc2c1C(=O)c1c(O)c3c(c(O)c1C2=O)C[C@@](O)(C(=O)CO)C[C@@H]3O[C@H]1C[C@H](N)[C@H](O)[C@H](C)O1` [DOXORUBICIN]: the IC50 in [3] was determined as 6 nM; in experiment [4], 820 nM; in experiment [1] (Homo sapiens, SW-620) it was 178 nM; in experiment [5] it was 21 nM; in experiment [6], 7 nM; in experiment [7], 10 nM. Also, the IC50 in experiment [8] is 33 nM; in experiment [9], 59 nM; in experiment [10] it was 64 nM; in experiment [11], 290 nM.
With `CN(C)CCCN1C(=O)NC2(CSC3=C2C(=O)c2ccccc2C3=O)C1=O` (stereo in doubt; 15), the IC50 in experiment [3] is 110 nM; in experiment [4], 250 nM; in experiment [1] (Homo sapiens, SW-620), 58 nM; in experiment [5] it was 100 nM; in [2] (Homo sapiens, MCF7) it was 19 nM; in [6] it was 68 nM. In addition, the IC50 in experiment [7] worked out at 260 nM; in [8], 230 nM; in experiment [9], 170 nM; in experiment [10], 110 nM; in [11], 130 nM; in experiment [12], 173 nM.
With `O=C1C2=C(C(=O)c3ccccc31)C1(CS2)NC(=O)N(CCCO)C1=O` (configuration not stated), the IC50 in [1] (Homo sapiens, SW-620) is 119 nM; in [2] (Homo sapiens, MCF7), 40 nM.
Taken in the same sequence, the figures for `NCCCN1C(=O)NC2(CSC3=C2C(=O)c2ccccc2C3=O)C1=O` (configuration not stated) were 52 nM and 25 nM.
